Values after ≈ are worked out from the molar mass of the structure shown.
Tests used:
[1] = test system: Mycobacterium tuberculosis; assay: Antimycobacterial activity against Mycobacterium tuberculosis H37Ra ATCC 25177 by microbroth dilution method; assay type: functional
How it was run: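 M. tuberculosis H37Ra (ATCC 25177) colonies suspended in Middlebrook 7H9 broth to 1.0 McFarland, diluted tenfold, mixed 1:1 with twofold compound dilutions (DMSO stocks; final 256 to 1 µg/mL). Growth was checked by Kinyoun acid-fast smear. MIC = lowest concentration giving complete inhibition.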

L929 = assay: Cytotoxicity against mouse L929 cells at 0.1 mM after 24 hrs by MTT assay; assay type: cell-based; conditions: l929, 24 h, 100 µM
How it was run: (§1)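 L929 mouse fibroblasts seeded at 3 × 10³ cells/well in 100 µl medium; cell-free medium wells as controls. Exposed to compounds at 10^-4 M for 24 h. Viable cells quantified by MTT with absorbance read at 570 nm. Viability given as percent of absorbance of unexposed cells. Each experiment repeated three times.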

[2] = Cytotoxicity against mouse L929 cells at 0.1 mM assessed as cell viability after 24 hrs by MTT assay; assay type: cell-based; conditions: read-out: Activity; how it was run: as §1

SMILES | MBC [1] [µg/mL] | MIC [1] [µg/mL] | Activity (L929) | viability at 24 h, 100 µM [2] [%]
CC(=O)NS(=O)(=O)c1ccc(N2C(=O)c3c(F)c(F)c(F)c(F)c3C2=O)cc1 | 128 (≈ 307 µM) | 64 (≈ 154 µM) | Non-toxic | –
Cc1cc(C)nc(NS(=O)(=O)c2ccc(N)cc2)n1 [SULFAMETHAZINE] | 256 (≈ 920 µM) | 32 (≈ 115 µM) | – | –
Nc1ccc(S(=O)(=O)NC(=O)c2ccccc2)cc1 [SULFABENZAMIDE] | 256 (≈ 926 µM) | 32 (≈ 116 µM) | – | –
Cc1ccnc(NS(=O)(=O)c2ccc(N)cc2)n1 [SULFAMERAZINE] | 256 (≈ 969 µM) | 32 (≈ 121 µM) | – | –
Cc1cc(C)nc(NS(=O)(=O)c2ccc(N3C(=O)c4c(F)c(F)c(F)c(F)c4C3=O)cc2)n1 | 128 (≈ 266 µM) | 32 (≈ 66.6 µM) | Toxic | –
Nc1ccc(S(=O)(=O)Nc2nccs2)cc1 [SULFATHIAZOLE] | 16 (≈ 62.7 µM) | 4 (≈ 15.7 µM) | – | –
O=C1c2c(F)c(F)c(F)c(F)c2C(=O)N1c1ccc(S(=O)(=O)Nc2nccs2)cc1 | 64 (≈ 140 µM) | 64 (≈ 140 µM) | Non-toxic | –
O=C1c2ccccc2C(=O)N1c1ccc(S(=O)(=O)Nc2nccs2)cc1 | 256 (≈ 664 µM) | 256 (≈ 664 µM) | Non-toxic | –
O=C1CCC(N2C(=O)c3ccccc3C2=O)C(=O)N1 (stereo not drawn) [THALIDOMIDE] | 256 (≈ 991 µM) | 128 (≈ 496 µM) | – | –
Cc1cc(NS(=O)(=O)c2ccc(N)cc2)no1 [SULFAMETHOXAZOLE] | 256 (≈ 1010 µM) | 32 (≈ 126 µM) | – | –
COc1ncnc(NS(=O)(=O)c2ccc(N)cc2)c1OC [SULFADOXINE] | 256 (≈ 825 µM) | 32 (≈ 103 µM) | – | –
COc1ncnc(NS(=O)(=O)c2ccc(N3C(=O)c4c(F)c(F)c(F)c(F)c4C3=O)cc2)c1OC | 64 (≈ 125 µM) | 32 (≈ 62.5 µM) | Toxic | < 50
Nc1ccc(S(=O)(=O)Nc2ncccn2)cc1 [SULFADIAZINE] | 128 (≈ 511 µM) | 8 (≈ 32 µM) | – | –
Cc1ccnc(NS(=O)(=O)c2ccc(N3C(=O)c4c(F)c(F)c(F)c(F)c4C3=O)cc2)n1 | 256 (≈ 549 µM) | 128 (≈ 274 µM) | – | –
NNC(=O)c1ccncc1 [ISONIAZID] | – | < 0.2 | – | –
Cc1cc(NS(=O)(=O)c2ccc(N3C(=O)c4c(F)c(F)c(F)c(F)c4C3=O)cc2)no1 | 128 (≈ 281 µM) | 32 (≈ 70.3 µM) | Toxic | < 50
CC(=O)NS(=O)(=O)c1ccc(N2C(=O)c3ccccc3C2=O)cc1 | 256 (≈ 743 µM) | 256 (≈ 743 µM) | Non-toxic | –
O=C(NS(=O)(=O)c1ccc(N2C(=O)c3ccccc3C2=O)cc1)c1ccccc1 | 256 (≈ 630 µM) | 128 (≈ 315 µM) | Non-toxic | –
O=C1c2c(F)c(F)c(F)c(F)c2C(=O)N1c1ccc(S(=O)(=O)Nc2ncccn2)cc1 | 64 (≈ 141 µM) | 32 (≈ 70.7 µM) | Non-toxic | –
CC(=O)NS(=O)(=O)c1ccc(N)cc1 [SULFACETAMIDE] | 256 (≈ 1190 µM) | 64 (≈ 299 µM) | – | –
O=C(NS(=O)(=O)c1ccc(N2C(=O)c3c(F)c(F)c(F)c(F)c3C2=O)cc1)c1ccccc1 | 128 (≈ 268 µM) | 64 (≈ 134 µM) | Non-toxic | –
